Test results from ChEMBL document CHEMBL5104115, “Design, synthesis of novel triptolide-glucose conjugates targeting glucose Transporter-1 and their selective antitumor effect” (Eur J Med Chem, 2022).
Activity calls are given as the source filed them. The calls are words filed in the database; no cut-off is given here.

Experiments:
[1] = Octanol-water partition coefficient, logD of the compound in PBS at pH 7.4 by liquid chromatography based mass spectrometric analysis; type: physicochemical
In short: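 Shake-flask method: 3.0 mg compound dissolved in PBS-saturated n-octanol and rotated 24 h at room temperature. The octanol phase was then mixed with octanol-saturated PBS, rotated another 24 h and centrifuged. Both phases quantified by LC-MS against a standard curve, and log P = log(C octanol/C water).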

HCT-116 = assay: Cytotoxicity against human HCT-116 cells incubated for 72 hrs by MTT assay; type: functional, cell-based; settings: HCT-116, 72 h
In short: (§1)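 Cells seeded at 4000/well, incubated overnight, then exposed to a range of concentrations, or DMSO vehicle, for 72 h. MTT (5 mg/mL solution) added for 4 h and formazan dissolved in DMSO. Absorbance read at 570 nm, and IC50 derived from the curves. Tumor lines were grown in RPMI 1640; HUVEC, HaCaT and LO2 were grown in DMEM, each with 10% FBS at 37 °C and 5% CO2.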

HT-29 = assay: Cytotoxicity against human HT-29 cells incubated for 72 hrs by MTT assay; type: functional, cell-based; settings: HT-29, 72 h; in short: as §1
NCI-H1975 [2] = assay: Cytotoxicity against human NCI-H1975 cells incubated for 72 hrs by MTT assay; type: functional, cell-based; settings: NCI-H1975, 72 h; in short: as §1
[3] = Cytotoxicity against human L02 cells incubated for 72 hrs by MTT assay; type: toxicity, cell-based; in short: as §1
[4] = Cytotoxicity against human HaCaT cells incubated for 72 hrs by MTT assay; type: toxicity, cell-based; in short: as §1
NCI-H1975 [5] = assay: Cytotoxicity against Glut1 knocked down human NCI-H1975 cells transfected with KD2 assessed as decrease in cell viability incubated for 72 hrs by MTT assay; type: functional, cell-based; settings: NCI-H1975, 72 h
In short: (§2)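 Stable Glut-1 knockdown (KD1, KD2, vector KD V) or overexpression (OE, vector OE V) NCI-H1975 cells made by 12 h lentiviral infection, 72 h culture, then 14 days puromycin selection; Glut-1 confirmed by Western blot. Cells seeded at 4000/well overnight, dosed over a concentration range or DMSO for 72 h. MTT read at 570 nm; IC50 from ≥3 replicates.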

NCI-H1975 [6] = assay: Cytotoxicity against human NCI-H1975 cells transfected with OE V overexpressing Glut1assessed as decrease in cell viability incubated for 72 hrs by MTT assay; type: functional, cell-based; settings: NCI-H1975, 72 h; in short: as §2
NCI-H460 [7] = assay: Down regulation of RNA polymerase II in human NCI-H460 cells measured after 48 hrs by Western blotting analysis; type: functional, cell-based
In short: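 NCI-H460 cells treated for 48 h, harvested by trypsinization and lysed on ice in NP-40 buffer (50 mmol/L Tris pH 8.0, 150 mmol/L NaCl, 1% NP-40). Protein quantified by BCA and resolved by SDS-PAGE. Blots probed for RNA Pol II (1:1000), with GAPDH as loading control, and detected by chemiluminescence.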

NCI-H460 [8] = assay: Induction of apoptosis in human NCI-H460 cells assessed as necrotic cells at 1 uM measured after 48 hrs by Annexin V-FITC/PI staining method (reference value: 1.62%); type: functional
NCI-H460 [9] = assay: Induction of apoptosis in human NCI-H460 cells assessed as late apoptotic cells at 20 uM measured after 48 hrs by Annexin V-FITC/PI staining method (reference value: 8.47%); type: functional
NCI-H460 [10] = assay: Induction of apoptosis in human NCI-H460 cells assessed as necrotic cells at 20 uM measured after 48 hrs by Annexin V-FITC/PI staining method (reference value: 1.62%); type: functional
NCI-H460 [11] = assay: Induction of apoptosis in human NCI-H460 cells assessed as viable cells at 50 uM measured after 48 hrs by Annexin V-FITC/PI staining method (reference value: 86.7%); type: functional; settings: read-out: Activity
NCI-H460 [12] = assay: Induction of apoptosis in human NCI-H460 cells assessed as early apoptotic cells at 50 uM measured after 48 hrs by Annexin V-FITC/PI staining method (reference value: 3.26%); type: functional
NCI-H460 [13] = assay: Induction of ROS accumulation in human NCI-H460 cells measured upto 20 uM after 42 to 48 hrs by DCFH-DA staining based flow cytometric analysis; type: functional, cell-based; settings: time 42-48 hrs
In short: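 NCI-H460 cells exposed 42 h or 48 h. Cells suspended in 1% BSA DPBS, loaded with DCFH-DA (0.2 µL of 10 mM stock per 200 µL) for 30 min in the dark, washed, analyzed by flow cytometry. DCF fluorescence expressed as percentage relative to untreated control from histograms, ≥3 replicates.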

[14] = Stability in mouse serum measured after 8 hrs by HPLC analysis; type: ADME, cell-free
[15] = Stability in human serum measured upto 72 hrs by HPLC analysis; type: ADME, cell-free
In short: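 15 µM test agent incubated with human or mouse serum at 37 °C for 0, 0.5, 1, 8, 12, 18, 60 and 72 h. Samples stored at −80 °C, protein precipitated with 200 µL methanol, vortexed and sonicated 5 min. Intact agent and released triptolide measured by HPLC at 220 nm, in duplicate.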

[16] = Stability in NCI-H1975 tumor bearing nude mouse model plasma at 1 mg/kg, iv; type: ADME, organism-based; settings: in vivo
[17] = Drug distribution in NCI-H1975 tumor bearing nude mouse model assessed as tumor to liver ratio of triptolide metabolite at 2 mg/kg, iv by LC-MS analysis; type: ADME, organism-based; settings: in vivo
In short: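 NCI-H1975 xenograft mice, tumors about 500 mm3, 3 per group, fasted 12 h with water available. Given 2 mg/kg iv and sacrificed 1 h later. Heart, liver, lung, kidney and tumor weighed and flash-frozen. 1.0 g tissue homogenized in 2.0 mL saline, methanol-precipitated, reconstituted. Parent, triptolide succinate and triptolide measured by LC-MS; tumor/organ ratios calculated.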

[18] = Toxicity in BALB/c nude mouse xenografted with human NCI-H1975 cells assessed as decreased spermatogenic cells at 2 mg/kg administered ip, qd for 2 weeks; settings: in vivo, 336 h
[19] = Toxicity in BALB/c nude mouse xenografted with human NCI-H1975 cells assessed as morphological change in lung at 1 to 2 mg/kg administered ip, qd for 2 weeks; settings: in vivo, 336 h
NCI-H1975 (Homo sapiens) = assay: Antineoplastic activity against human NCI-H1975 cells xenografted in BALB/c nude mouse assessed as tumor growth inhibition at 1 to 2 mg/kg, ip, qd for 2 weeks; settings: dose 1-2 mg/kg
[20] = Toxicity in BALB/c nude mouse xenografted with human NCI-H1975 cells assessed as morphological change in liver at 1 to 2 mg/kg administered ip, qd for 2 weeks; settings: in vivo, 336 h
NCI-H1975 [21] = assay: Antitumor activity against human NCI-H1975 cells xenografted in BALB/c nude mouse assessed as tumor growth inhibition at 2 mg/kg, ip, qd for 2 weeks relative to control; settings: NCI-H1975, 336 h, read-out: TGI
[22] = Toxicity in BALB/c nude mouse xenografted with human NCI-H1975 cells assessed as loss of body weight at 1 to 2 mg/kg administered ip, qd for 2 weeks measured every 3 days; settings: in vivo, 336 h

logD [1]: -0.347
Stability [14]: Stable
Stability [15]: Stable
Stability [16]: Unstable
Ratio [17]: 9.3
SMILES: CC(C)[C@]12O[C@H]1[C@@H]1O[C@]13[C@]1(O[C@H]1C[C@H]1C4=C(CC[C@@]13C)C(=O)OC4)[C@@H]2OC(=O)CCC(=O)O[C@H]1C(O)O[C@H](CO)[C@@H](O)[C@@H]1O (stereo not given in full)
IC50 (HCT-116): 1950 nM
IC50 (HT-29): 2190 nM
IC50 (NCI-H1975 [2]): 2040 nM
IC50 at 72 h [3]: 1320 nM
IC50 at 72 h [4]: 6540 nM
IC50 (NCI-H1975 [5]): 11600 nM
IC50 (NCI-H1975 [6]): 5270 nM
Activity (NCI-H460 [7]): Active
Activity (NCI-H460 [8]): 0.85%
Activity (NCI-H460 [9]): 27.4%
Activity (NCI-H460 [10]): 4.89%
viability at 50 µM (NCI-H460 [11]): 22.7%
Activity (NCI-H460 [12]): 50.2%
Activity (NCI-H460 [13]): Active
Activity [18]: Toxic
Activity [19]: Non-Toxic
Activity (NCI-H1975 (Homo sapiens)): Active
Activity [20]: Non-Toxic
inhibition in vivo at 2 mg/kg (NCI-H1975 [21]): 90.4%
Activity [22]: Non-Toxic
